pIC50, pKi: −log10 of the molar value. Calls of active or inactive are those of the source. No cut-off for these calls is given here.

Three molecules from ChEMBL document CHEMBL4680111, “Target Validation and Identification of Novel Boronate Inhibitors of the Plasmodium falciparum Proteasome” (J Med Chem, 2018) can be followed below.

The nature of assay [1]: Binding affinity to Plasmodium falciparum 20S proteasome beta 2 subunit assessed as equilibrium constant using fluorogenic peptide Ac-WLR-AMC as substrate in presence of PA28alpha by fluorescence based microplate reader assay.
Assay [2] concerns Plasmodium falciparum 3D7. The experiment in a line: Inhibition of 20S proteasome beta 2 subunit in bortezomib-resistant Plasmodium falciparum 3D7 assessed as inhibition of BMV037 probe labeling at 1 to 10 uM incubated for 1 hr by SDS-PAGE analysis. Particulars: dose 1-10 µM.
Assay [3] deals with Proteasome Macropain subunit (Homo sapiens) (UniProt P49721). Description: Binding affinity to human 20S constitutive proteasome beta 2 subunit assessed as half-life using fluorogenic peptide Ac-WLR-AMC as substrate in presence of PA28alpha by fluorescence based microplate reader assay.
Proteasome Macropain subunit (Homo sapiens), sequence (P49721 whole entry): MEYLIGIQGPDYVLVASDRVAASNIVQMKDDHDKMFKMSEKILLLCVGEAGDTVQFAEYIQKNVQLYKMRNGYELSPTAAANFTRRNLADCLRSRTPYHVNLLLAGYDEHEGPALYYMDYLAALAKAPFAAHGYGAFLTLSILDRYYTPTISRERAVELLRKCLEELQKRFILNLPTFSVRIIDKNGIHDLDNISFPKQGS
Assay [4] has as its target T1, Proteasome Macropain subunit MB1 (Homo sapiens, UniProt P28074).
T1 sequence (P28074 whole entry): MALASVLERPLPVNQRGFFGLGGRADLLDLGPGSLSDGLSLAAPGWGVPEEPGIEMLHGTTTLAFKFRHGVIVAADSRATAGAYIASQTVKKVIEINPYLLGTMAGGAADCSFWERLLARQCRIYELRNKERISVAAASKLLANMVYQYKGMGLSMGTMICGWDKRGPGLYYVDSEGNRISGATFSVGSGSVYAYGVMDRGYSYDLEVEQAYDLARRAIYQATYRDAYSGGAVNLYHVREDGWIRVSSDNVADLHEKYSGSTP
The experiment in a line: Binding affinity to human 20S constitutive proteasome beta 5 subunit assessed as equilibrium constant using fluorogenic peptide Ac-WLA-AMC as substrate in presence of PA28alpha by fluorescence based microplate reader assay.

The target in assay [5] is T2, Proteasome component C5 (Homo sapiens) (UniProt P20618).
T2 sequence (whole entry): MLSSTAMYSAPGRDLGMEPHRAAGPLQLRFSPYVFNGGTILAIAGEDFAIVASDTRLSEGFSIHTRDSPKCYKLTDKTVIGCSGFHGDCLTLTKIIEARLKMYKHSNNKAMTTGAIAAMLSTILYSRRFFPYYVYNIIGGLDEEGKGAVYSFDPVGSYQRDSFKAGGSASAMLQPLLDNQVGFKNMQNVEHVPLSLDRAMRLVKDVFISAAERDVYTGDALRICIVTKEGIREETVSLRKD
Description: Inhibition of human 20S constitutive proteasome beta 1 subunit assessed as inhibition of BMV037 probe labeling at 1 to 10 uM incubated for 1 hr by SDS-PAGE analysis. The note with it: dose 1-10 µM. In a few lines:
(§1)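 Purified human constitutive 20S (20 nM) was treated with compound at 37°C for 1 h, then labelled with 10 µM BMV037 at 37°C for 2 h. Samples were run on 10% Bis-Tris gel with MOPS buffer, and active subunits were detected by Cy5 fluorescence scan.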

For assay [6], the system named is Plasmodium falciparum 3D7. Description: Inhibition of 20S proteasome beta 2 subunit from bortezomib resistant Plasmodium falciparum 3D7 trophozoite infected erythrocytes assessed as inhibition of BMV037 probe labeling at 1 to 10 uM incubated for 1 hr by SDS-PAGE analysis. The note with it: dose 1-10 µM.
Assay [7] relates to Plasmodium falciparum. The experiment in a line: Binding affinity to Plasmodium falciparum 20S proteasome beta 5 subunit assessed as half-life using fluorogenic peptide Ac-WLA-AMC as substrate in presence of PA28alpha by fluorescence based microplate reader assay.
Assay [8] deals with Plasmodium falciparum. The experiment in a line: Binding affinity to Plasmodium falciparum 20S proteasome beta 2 subunit assessed as half-life using fluorogenic peptide Ac-WLR-AMC as substrate in presence of PA28alpha by fluorescence based microplate reader assay.
For assay [9], the system named is Plasmodium falciparum. The experiment in a line: Synergistic antiplasmodial activity against DHA-resistant and sorbitol synchronized ring stage forms of Plasmodium falciparum Cam3.II^R539T expressing K13 mutant assessed as reduction in parasitemia incubated for 3 hrs in presence of DHA by pulse exposure based Syto-61 staining dye based flow cytometry analysis. In kind it is functional, organism-based. On the technique in general: In flow cytometry, cells or beads pass a laser one at a time.

Assay [10] deals with T3, Proteasome subunit beta type-7 (Homo sapiens, UniProt Q99436).
T3 sequence (Q99436 whole entry): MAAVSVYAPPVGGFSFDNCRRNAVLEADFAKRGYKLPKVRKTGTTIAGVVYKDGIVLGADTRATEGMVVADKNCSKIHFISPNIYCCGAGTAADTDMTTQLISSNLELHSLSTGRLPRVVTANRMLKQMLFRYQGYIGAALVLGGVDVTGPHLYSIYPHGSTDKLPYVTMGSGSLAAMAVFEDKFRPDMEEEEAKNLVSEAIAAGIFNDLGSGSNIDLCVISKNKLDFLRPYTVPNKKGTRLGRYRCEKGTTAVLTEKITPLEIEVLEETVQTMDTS
Description: Inhibition of human 20S constitutive proteasome beta 2 subunit trypsin-like activity using fluorogenic peptide Ac-WLR-AMC as substrate in presence of PA28alpha incubated for 1 to 2 hrs by fluorescence microplate reader assay.

Assay [11] concerns the target T4, Proteasome subunit beta type-9 (Homo sapiens) (UniProt P28065).
T4 sequence (whole entry): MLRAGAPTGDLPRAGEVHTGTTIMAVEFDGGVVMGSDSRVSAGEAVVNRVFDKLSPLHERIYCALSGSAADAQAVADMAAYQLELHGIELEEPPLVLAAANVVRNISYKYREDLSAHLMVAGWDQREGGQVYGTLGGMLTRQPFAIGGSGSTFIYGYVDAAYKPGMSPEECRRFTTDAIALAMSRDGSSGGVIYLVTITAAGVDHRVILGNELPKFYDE
The experiment in a line: Inhibition of human 20S immunoproteasome beta 1 subunit assessed as inhibition of BMV037 probe labeling at 1 to 10 uM incubated for 1 hr by SDS-PAGE analysis. The note with it: dose 1-10 µM. In a few lines: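 Purified human immuno-20S (20 nM) was incubated with compound at 37°C for 1 h, then labelled with 10 µM BMV037 at 37°C for 2 h. Samples were run on 4-12% Bis-Tris gel with MES buffer, and active subunits were visualised by Cy5 fluorescence.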

The target of assay [12] is T5, Proteasome Macropain subunit MB1 (Homo sapiens) (UniProt P28074).
T5 sequence (whole entry): T1 sequence (P28074 whole entry)
Description: Inhibition of human 20S constitutive proteasome beta 5 subunit assessed as inhibition of BMV037 probe labeling at 1 to 10 uM incubated for 1 hr by SDS-PAGE analysis. The note with it: dose 1-10 µM. In outline:
as §1

The target in assay [13] is T5, Proteasome Macropain subunit MB1 (Homo sapiens). Description: Inhibition of human 20S constitutive proteasome beta 5 subunit assessed as inhibition of BMV037 probe labeling at 1 uM incubated for 1 hr by SDS-PAGE analysis. In outline:
as §1

For assay [14], the target named is T2, Proteasome component C5 (Homo sapiens). The experiment in a line: Inhibition of human 20S constitutive proteasome beta 1 subunit assessed as inhibition of BMV037 probe labeling at 1 uM incubated for 1 hr by SDS-PAGE analysis. In outline:
as §1

Assay [15] relates to Plasmodium falciparum 3D7. The experiment in a line: Inhibition of 20S proteasome beta 5 subunit from bortezomib resistant Plasmodium falciparum 3D7 trophozoite infected erythrocytes assessed as inhibition of BMV037 probe labeling at 1 to 10 uM incubated for 1 hr by SDS-PAGE analysis. The note with it: dose 1-10 µM.
The test system of assay [16] is Plasmodium falciparum. Description: Inhibition of proteasome in Plasmodium falciparum trophozoite stage transfected with GFP-DD assessed as reduction in GFP-DD fusion protein degradation at 0.2 to 0.5 uM incubated for 3 hrs in absence of Shield-1 by Western blot analysis. The note with it: dose 0.2-0.5 µM. In outline:
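GFP-DD reporter parasites were held in Shield-1 for 24 h, then washed out. Trophozoites at 5% hematocrit and 5% parasitemia were exposed to compound for 3 h at 37°C. Saponin-isolated parasites were lysed and blotted with anti-GFP (1:1000), with anti-PfBiP as loading control. Representative of four independent experiments.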
Background: In western blotting, separated proteins are transferred to a membrane and probed.

Assay [17] has as its target T5, Proteasome Macropain subunit MB1 (Homo sapiens). The experiment in a line: Inhibition of human 20S constitutive proteasome beta 5 subunit assessed as inhibition of BMV037 probe labeling at 10 uM incubated for 1 hr by SDS-PAGE analysis. In a few lines:
as §1

`CC(C)C[C@H](NC(=O)[C@H](Cc1ccccc1)NC(=O)Cc1ccc(O)cc1)B(O)O`: the negative logarithm of the Ki (pKi) in [1] was 8.19; in assay [4] it was 9.89. Besides, the inhibition result in [2], in assay [5], in [6], in assay [11] and in assay [12] was “Active” throughout. The T1/2 came out at 2 min in assay [3], 1.08 h with Plasmodium falciparum [7] and 1.08 h in the assay with Plasmodium falciparum [8]. In the assay on Plasmodium falciparum [9], the outcome was Active. In [10], the pIC50 is 6.17.
Consider `Cc1ccc(S(=O)(=O)N[C@@H](CC(=O)NCC(C)(C)C)C(=O)N[C@@H](Cc2ccccc2)C(=O)N[C@@H](CC(C)C)B(O)O)cc1`, for which the inhibition result in [2], in assay [5], in [15], in assay [6], in assay [11] and in assay [12] was “Active” in each case. Further, the inhibition result in [13] and in assay [14] was “inactive” each time. The pIC50 in assay [10] is 6.36.
In the case of `CC(=O)N1CCC[C@@H]1C(=O)N[C@@H](C)C(=O)N[C@@H](Cc1ccccc1)B(O)O`, the inhibition entry (in [15]; in the assay on Plasmodium falciparum [16]) was “Active” in each case. In addition, the outcome in the assay with Plasmodium falciparum [9] was Active. Moreover, the inhibition entry in [17] is “inactive”. The negative-log IC50 (pIC50) in assay [10] is less than 5.00.

As usually defined, the pKi is −log10 of the Ki, conventionally taken in molar units. Usually pIC50 stands for −log10 of the IC50, conventionally taken in molar units.
